Data on eight compounds can be found in PubChem BioAssay.

Test [1] can be described thus: hit retest on RPL19A-GFP reporter strain – cell-based, S. cerevisiae, flow cytometry, cherry picks, mother/daughter gates, confirmation (AID 2270;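 active means GFP response below 50% of the DMSO control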). Conditions: 3 h, at 10 µM, stronger effect = lower value, 100 = same GFP as DMSO wells. In general terms: Flow cytometry measures light scatter and fluorescence of single cells or particles in a stream.
The nature of test [2]: yeast TOR pathway reporter LAP4-GFP change – cell-based, cherry picks, flow cytometry, mother/daughter gates, confirmation (AID 2271;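 active means GFP response above 150% of the DMSO control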;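 further: ratio of sample to DMSO plate mean so 100% equals DMSO level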). Conditions: S. cerevisiae LAP4-GFP strain, 3 h, at 10 µM, stronger effect = higher value, 100 means same as DMSO control. The essentials:
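material = Alexa 633-stained baker's yeast GFP-fusion strain | amount = 0.2 OD600 cells | schedule = 30 °C, 3 h compound incubation, rotating | signal = GFP by flow cytometry | measure = per-gate (all, mother, daughter) GFP response vs DMSO | controls = positive rapamycin (400 ng/mL), negative DMSO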

Test [3] is described as follows: TOR pathway reporter MEP2-GFP, retest of hits – S. cerevisiae, flow cytometry GFP, cherry picks, confirmation (AID 2272;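 active means GFP response above 150% of the DMSO control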;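 further: ratio of well signal to plate DMSO mean so 100% equals DMSO level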). Conditions: S. cerevisiae MEP2-GFP strain, 3 h, at 10 µM, stronger effect = higher value.
Test [4] is described as follows: yeast AGP1-GFP fluorescence change, single-dose – cell-based, flow cytometry, S. cerevisiae, cherry picks, confirmation (AID 2273).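 Further: median GFP channel fluorescence over the whole cell population gate.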 Conditions: S. cerevisiae AGP1-GFP strain, 3 h, at 10 µM.
Test [5] can be described thus: TOR pathway CIT2 reporter hit retest – S. cerevisiae, GFP fusion, cherry picks, mother/daughter gates, confirmation (AID 2274). As to conditions: S. cerevisiae CIT2-GFP strain, flow cytometry, 3 h, at 10 µM, stronger effect = higher value.
Setting [6] is: measured here: daughter cell gate.
[7] abbreviates: measured here: mother cell gate.
[8] abbreviates: measured here: daughter cell gate response.
Where [9] appears, read: measured here: mother cell gate response.

Calls of active or inactive are those of the source.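 How the source made its calls, unless noted: active means GFP response above 150% of the DMSO level; inconclusive means fewer than 70 events counted for a yeast strain; inactive means the rest.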

Consider `COc1ccc(-c2cc(C(F)(F)F)nc(N3CCOCC3)n2)cc1OC`, for which the GFP response vs DMSO in test [1] is 100% (inactive); in test [1] (setting [6]), 100%; in test [1] (setting [7]), 98.4%; in test [3] it was 126% (inactive). The GFP response relative to DMSO was 101% (inactive) in test [2], 101% in test [2] (setting [8]) and 102% in test [2] (setting [9]). Moreover, the GFP response, % of DMSO in test [4] was 99.5% (inactive); in test [5] it was 110% (inactive); in test [5] (setting [6]) it was 114%; in test [5] (setting [7]) it was 109%.
In the case of `Cc1ccc(N(C(=O)CNC(=O)c2ccco2)C(C(=O)NC2CCCC2)c2cccnc2)cc1C` (stereo not drawn), the GFP response vs DMSO in test [1] is 104% (inactive); in test [1] (setting [6]) it was 100%; in test [1] (setting [7]), 108%; in test [3], 99% (inactive). Further, the GFP response relative to DMSO was 95.7% (inactive) in test [2], 95.9% in test [2] (setting [8]) and 95.2% in test [2] (setting [9]). Also, the GFP response, % of DMSO is 105% (inactive) in test [4], 102% (inactive) in test [5], 99.2% in test [5] (setting [6]) and 102% in test [5] (setting [7]).
Regarding `COC(=O)c1ccc(/C=N/NC(=O)c2cccc(F)c2)cc1`, the GFP response vs DMSO in test [1] is 99.9% (inactive); in test [1] (setting [6]) it was 99.3%; in test [1] (setting [7]) it was 98.6%; in test [3], 104% (inactive). Moreover, the GFP response relative to DMSO in test [2] is 103% (inactive); in test [2] (setting [8]) it was 102%; in test [2] (setting [9]), 101%. The GFP response, % of DMSO in test [4] was 99.3% (inactive); in test [5] it was 99.3% (inactive); in test [5] (setting [6]), 100%; in test [5] (setting [7]) it was 99.1%.
`CC1=NNC(=O)/C1=C\c1cn(-c2ccccc2)nc1-c1cccs1`: the GFP response vs DMSO in test [1] is 92.6% (inactive); in test [1] (setting [6]), 88%; in test [1] (setting [7]), 89.6%; in test [3], 103% (inactive). The GFP response relative to DMSO in test [2] was 288% (active); in test [2] (setting [8]) it was 122%; in test [2] (setting [9]) it was 269%. The GFP response, % of DMSO in test [4] is 120% (inactive); in test [5], 119% (inactive); in test [5] (setting [6]), 93.8%; in test [5] (setting [7]), 114%.
Consider `CC[n+]1c(/C=C/c2ccc(N(C)C)cc2)ccc2ccccc21`, for which the GFP response vs DMSO in test [1] was 99.4% (inactive); in test [1] (setting [6]), 96.6%; in test [1] (setting [7]) it was 96.5%; in test [3], 118% (inactive). In addition, the GFP response relative to DMSO was 105% (inactive) in test [2], 104% in test [2] (setting [8]) and 106% in test [2] (setting [9]). Besides, the GFP response, % of DMSO is 101% (inactive) in test [4], 97.3% (inactive) in test [5], 97.4% in test [5] (setting [6]) and 96.8% in test [5] (setting [7]).
Consider `CC(C)c1nnc(SCC(=O)N2CCc3ccccc32)n1C`, for which the GFP response vs DMSO in test [1] is 102% (inactive); in test [1] (setting [6]), 101%; in test [1] (setting [7]), 101%; in test [3] it was 102% (inactive). Also, the GFP response relative to DMSO is 96.2% (inactive) in test [2], 95.6% in test [2] (setting [8]) and 99.3% in test [2] (setting [9]). The GFP response, % of DMSO in test [4] was 97.6% (inactive); in test [5], 97.8% (inactive); in test [5] (setting [6]), 98.1%; in test [5] (setting [7]) it was 96.6%.
With `Cn1cnc([N+](=O)[O-])c1S(=O)(=O)c1cccc(Cl)c1`, the GFP response vs DMSO was 103% (inactive) in test [1], 99.9% in test [1] (setting [6]), 100% in test [1] (setting [7]) and 103% (inactive) in test [3]. Also, the GFP response relative to DMSO in test [2] is 107% (inactive); in test [2] (setting [8]), 104%; in test [2] (setting [9]), 108%. Also, the GFP response, % of DMSO is 113% (inactive) in test [4], 118% (inactive) in test [5], 119% in test [5] (setting [6]) and 113% in test [5] (setting [7]).
Consider `Cc1ccc(S(=O)(=O)N(CC(=O)NCc2ccncc2)Cc2ccccc2F)cc1`, for which the GFP response vs DMSO in test [1] is 97.6% (inactive); in test [1] (setting [6]) it was 97.1%; in test [1] (setting [7]), 98.5%; in test [3] it was 105% (inactive). Besides, the GFP response relative to DMSO was 99.2% (inactive) in test [2], 99.2% in test [2] (setting [8]) and 97.2% in test [2] (setting [9]). Also, the GFP response, % of DMSO in test [4] is 102% (inactive); in test [5] it was 103% (inactive); in test [5] (setting [6]), 101%; in test [5] (setting [7]) it was 102%.
